This note sets out measurements from ChEMBL document CHEMBL4371011, “Pyrrolone Derivatives as Intracellular Allosteric Modulators for Chemokine Receptors: Selective and Dual-Targeting Inhibitors of CC Chemokine Receptors 1 and 2” (J Med Chem, 2018).

The structures appear in SMILES notation. Active and inactive are the calls of the source. The rule behind the calls is not given here.

Usually inhibition stands for the drop in the measured response relative to a control, in per cent.

In assay [1] the target is T1, C-C chemokine receptor type 2 (Homo sapiens, UniProt P41597). The assay can be described thus: Displacement of [3H]-CCR2-RA-[R] from human TEV protease site linked CCR2b expressed in human U20S cell membranes co-expressing Gal4-VP16 transcription factor after 120 mins by scintillation spectrometry. (In general: Loss of bound radioactivity is the signal in a displacement assay; it reports binding, not function.)

The target in assay [2] is T2, C-C chemokine receptor type 1 (Homo sapiens, UniProt P32246).
T2 sequence (P32246 whole entry): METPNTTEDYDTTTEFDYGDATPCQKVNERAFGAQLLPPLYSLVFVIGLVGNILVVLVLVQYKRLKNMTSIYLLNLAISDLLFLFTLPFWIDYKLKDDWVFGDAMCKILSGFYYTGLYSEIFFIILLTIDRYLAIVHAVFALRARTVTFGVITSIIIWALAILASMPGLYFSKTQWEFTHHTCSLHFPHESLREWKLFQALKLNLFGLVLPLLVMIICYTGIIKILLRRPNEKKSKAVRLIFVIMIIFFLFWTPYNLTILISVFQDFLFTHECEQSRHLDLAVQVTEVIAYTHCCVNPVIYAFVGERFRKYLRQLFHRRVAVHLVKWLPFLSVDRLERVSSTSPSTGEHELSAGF
The assay can be described thus: Antagonist activity at human TEV protease site linked CCR1 expressed in human U20S cell membranes co-expressing Gal4-VP16 transcription factor assessed as reduction in CCL3-induced G-protein activation preincubated for 30 mins in presence of CCL3 followed by incubation of 90 mins by [35S]GTPgammaS binding assay. Format: functional. In a few lines:
(§1)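 Stably transfected U2OS membranes (10 μg; human CCR1 or CCR2b) in 50 mM Tris-HCl pH 7.4 with 5 mM MgCl2, 100 mM NaCl, 1 mM EDTA, 0.05% BSA, 10 μM GDP and 10 μg saponin. Preincubated with graded compound plus 8 nM CCL3 (CCR1) or 20 nM CCL2 (CCR2), then 0.3 nM [35S]GTPγS for 90 min at 25 °C.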

Assay [3] has as its target T1, C-C chemokine receptor type 2. The assay can be described thus: Antagonist activity at human TEV protease site linked CCR2b expressed in human U20S cell membranes co-expressing Gal4-VP16 transcription factor assessed as reduction in CCL2-induced G-protein activation preincubated for 30 mins in presence of CCL2 followed by incubation of 90 mins by [35S]GTPgammaS binding assay. Format: functional. An outline of the steps: as §1
In general terms: Binding of GTPγS marks nucleotide exchange on a G protein.

For a further assay, the species on record is Homo sapiens. The assay can be described thus: Selectivity ratio of IC50 for human TEV protease site linked CCR1 expressed in human U20S cell membranes co-expressing Gal4-VP16 transcription factor to IC50 for human TEV protease site linked CCR2b expressed in human U20S cell membranes co-expressing Gal4-VP16 transcription factor. In kind it is cell-based.

For assay [4], the target named is T3, C-C chemokine receptor type 1 (Homo sapiens) (UniProt P32246).
T3 sequence (whole entry): T2 sequence (P32246 whole entry)
The assay can be described thus: Inverse agonist activity at human TEV protease site linked CCR1 expressed in human U20S cell membranes co-expressing Gal4-VP16 transcription factor assessed as decrease in basal activity at 100 uM after 90 mins in presence of 1 uM GDP by [35S]GTPgammaS binding assay relative to control. In kind it is functional. In a few lines:
(§2)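 Basal [35S]GTPγS binding on human CCR1 U2OS membranes (10 μg) with saponin, in Tris/MgCl2/NaCl/EDTA/0.05% BSA, pH 7.4, without chemokine. Compound was tested at 100 μM with GDP at 1, 10 or 20 μM. Preincubation was 30 min at 25 °C, then 90 min after adding 0.3 nM [35S]GTPγS. Filtration and scintillation read-out; decrease versus basal.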

Assay [5] addresses T3, C-C chemokine receptor type 1 (Homo sapiens). As to the kind of experiment: Inverse agonist activity at human TEV protease site linked CCR1 expressed in human U20S cell membranes co-expressing Gal4-VP16 transcription factor assessed as decrease in basal activity at 100 uM after 90 mins in presence of 10 uM GDP by [35S]GTPgammaS binding assay relative to control. Format: functional. An outline of the steps: as §2

Assay [6] has the same target. The assay can be described thus: Inverse agonist activity at human TEV protease site linked CCR1 expressed in human U20S cell membranes co-expressing Gal4-VP16 transcription factor assessed as decrease in basal activity at 100 uM after 90 mins in presence of 20 uM GDP by [35S]GTPgammaS binding assay relative to control. In kind it is functional. An outline of the steps:
as §2

The target is the same in assay [7]. The assay can be described thus: Inverse agonist activity at human TEV protease site linked CCR1 expressed in human U20S cell membranes co-expressing Gal4-VP16 transcription factor assessed as decrease in basal activity after 90 mins in presence of 1 uM GDP by [35S]GTPgammaS binding assay relative to control. In kind it is functional. In a few lines: as §2
Assay [8] concerns the target T2, C-C chemokine receptor type 1. The assay can be described thus: biochemical.

T1 sequence (P41597 whole entry, the tested form may be a part): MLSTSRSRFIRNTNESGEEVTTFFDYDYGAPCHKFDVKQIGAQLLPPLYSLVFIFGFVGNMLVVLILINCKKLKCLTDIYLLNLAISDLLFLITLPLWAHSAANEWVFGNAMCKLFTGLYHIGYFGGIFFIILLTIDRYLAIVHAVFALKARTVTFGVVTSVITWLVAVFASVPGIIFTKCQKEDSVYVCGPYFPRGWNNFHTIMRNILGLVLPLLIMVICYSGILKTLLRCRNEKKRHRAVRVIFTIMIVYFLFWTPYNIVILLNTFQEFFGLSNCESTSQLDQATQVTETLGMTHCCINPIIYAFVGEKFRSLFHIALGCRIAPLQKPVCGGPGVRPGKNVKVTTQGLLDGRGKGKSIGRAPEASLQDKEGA

Turning to `CC(=O)C1=C(O)C(=O)N(c2ccc(Cl)c(C)c2)C1C1CCCCC1` (configuration not stated), the Ki in assay [1] (read-out: Ki) is 9 nM; in assay [1] (read-out: pKi (converted)), 8.13 nM; in [8], 31 nM. Further, the IC50 in assay [2] (read-out: IC50) is 1940 nM; in assay [2] (read-out: pIC50 (converted)), 1860 nM; in assay [3] (read-out: IC50) it was 40 nM; in [3] (read-out: pIC50 (converted)), 33.9 nM. Besides, in the assay filed under Homo sapiens, the Ratio IC50 stood at 48. Also, the inhibition is 22% in [4], 26% in assay [5] and 25% in [6]. Also, the outcome in assay [7] was Active.
